According to paper PMC4980657 (Journal of medicinal chemistry, 2015):
Like-named read-outs stand apart in the source and are kept apart here.

Tests used:
[1] = molecular target: PCP binding site of the NMDA receptor; details: rat brain membranes, cited from earlier work; for Ki: read-out: [3H]TCP Ki; for inhibition (%) of [3H]TCP binding: test ligand at 1.0 μM
[2] = molecular target: PCP binding site of the NMDA receptor; details: read-out: Ki vs [3H]1; cited from earlier work
[3] = molecular target: PCP binding site of the NMDA receptor; details: mean from two experiments, rat brain membranes; for inhibition (%) of [3H]TCP binding: test ligand at 1.0 μM
Method in brief: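 Outsourced to a contract lab using rat brain membrane suspensions and [3H]TCP as radioligand. Test ligands were first screened at 1 μM for percent inhibition of [3H]TCP binding. […] Values are the mean of two experiments.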

| Structure (SMILES) | Ki [1] | inhibition (%) of [3H]TCP binding [1] | Ki [2] | Ki ([3]; read-out: [3H]TCP Ki) | inhibition (%) of [3H]TCP binding [3] |
| --- | --- | --- | --- | --- | --- |
| CN(C(N)=Nc1cccc2ccccc12)c1cccc(I)c1 [compound 3, reference compound] | 31.9 nM | 106% |  |  |  |
| CN(C(=N)Nc1cccc2ccccc12)c1cccc(C(F)(F)F)c1 [compound 7, 1-Methyl-3-(naphthalen-1-yl)-1-(3-(trifluoromethyl)phenyl)guanidine] | 18.3 nM | 107% | 2.68 nM |  |  |
| CN(C(=N)Nc1cccc2ccccc12)c1cc(C(F)(F)F)ccc1F [compound 13, 1-(6-fluoro-3-(trifluoromethyl)phenyl)-1-methyl-3-(naphthalen-1-yl)guanidine] |  |  |  | 13 nM | 91.0% |
| CN(C(=N)Nc1cc(SCF)ccc1Cl)c1cccc(C(F)(F)F)c1 [compound 46, 3-(2-Chloro-5-(fluoromethylthio)phenyl)-1-methyl-1-(3-(trifluoromethyl)phenyl)guanidine] |  |  |  |  | 57.5% |
